Screening data deposited in PubChem BioAssay by Johns Hopkins Ion Channel Center.
A selection: hits, their analogues and other compounds. The true share with any hit is near 2.3%.
TRPC4 inh: inhibitors of mouse TRPC4 channel, primary screen, Fluo4 calcium, HEK293 TRPC4beta/mu-opioid cells; Short transient receptor potential channel 4 (Mus musculus), Q9QUQ5; DAMGO-evoked Fluo4 calcium flux; stronger effect = lower value; B-score at 10 µM; 300,000 compounds, 0.39% hits;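 active = B-score over 3 SD under the library average, no early fluorescence shift, positive overall ratio signal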
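Assay system: HEK293 cells with stable TRPC4beta plus mu-opioid receptor expression. Dosing: single dose. Measured by: Fluo4 Ca2+ flux fluorescence. Also added: DAMGO in two steps, submaximal then maximal. Read-out: B score from integrated Fluo4 fluorescence ratio.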
TRPC6 activator: mouse TRPC6 channel activators, primary screen, cell-based, HEK293, membrane potential dye. Short transient receptor potential channel 6 (Mus musculus), Q61143. HEK293-TRPC6 membrane potential dye fluorescence; stronger effect = higher value. B-score at 10 µM. 310,000 compounds, 0.13% hits. AID 2550, 2010;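 active = B-score of the integrated fluorescence ratio above library mean plus 3 SD, and starting fluorescence ratio within library mean plus 5 SD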;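 also: higher score means more depolarization so channel activation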
TRPC6 inh: mouse TRPC6 channel inhibitors, primary screen, cell-based, HEK293, membrane potential dye; B-score at 10 µM; 310,000 compounds, 1.1% hits; AID 2553, 2010; ACh-evoked depolarization; stronger effect = lower value;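 active = B-score under library mean minus 3 SD, initial fluorescence not abnormally high, positive integrated signal ratio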;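 also: B-score derived from integrated fluorescence ratio over the kinetic read; more negative B-score means stronger inhibition of depolarization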
TRPC4 agonist: activators of mouse TRPC4 channel, primary screen, Fluo4 calcium, HEK293 TRPC4beta/mu-opioid cells. Short transient receptor potential channel 4 (Mus musculus), Q9QUQ5. Fluo4 calcium fluorescence; stronger effect = higher value. B-score at 10 µM. 310,000 compounds, 0.49% hits;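 active = B-score above 5 SD of library B-scores, and initial fluorescence ratio not above library mean plus 5 SD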;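 also: positive B-score marks a calcium rise read as TRPC4 activation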
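Material: HEK293 stable line with TRPC4beta plus mu-opioid receptor; technique: Fluo4 calcium-sensitive dye fluorescence, kinetic, 1 Hz baseline; timing: Fluo4 dye loading 45 min at room temperature, 110 s recording; controls: assay buffer as low control, maximal DAMGO as high control; read-out: integrated baseline-normalised fluorescence ratio, converted to per-well B score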
TRPC4 potent: positive allosteric modulators of TRPC4, primary screen, cell-based, mouse TRPC4beta, HEK293 mu-opioid, Fluo-4 calcium | Short transient receptor potential channel 4 (Mus musculus), Q9QUQ5 | DAMGO EC20, Fluo-4 Ca2+ flux; stronger effect = higher value | B-score at 10 µM | 310,000 compounds, 0.42% hits;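 active = B-score of calcium response area above 5 SD of library B-scores, with initial fluorescence ratio within 5 SD of library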
Each line names hits and unclear results; the compound was inactive in the other large screens.

CCCn1c(Cc2ccccc2)n[nH]c1=S	none
O=C(CCCl)Nc1cc(SCCO)cc([N+](=O)[O-])c1	none
CCN1CCN(c2nc(N)c([N+](=O)[O-])c(Nc3ccc(C)cc3)n2)CC1	TRPC4 potent 17
CC(=O)c1ccccc1Oc1ncnc(N)c1[N+](=O)[O-]	none
COc1ccc(CNc2nc(-c3cccnc3)nn2C(=O)C(C)C)cc1	TRPC4 inh -5
CCCCNc1nc(-c2ccccc2)c(C(=O)OCC)cc1C#N	TRPC4 inh -6
CCOC(=O)C1CCN(c2cc3c(cc2NC(=O)c2cc(OC)ccc2Br)n(C)c(=O)n3C)CC1	TRPC4 potent 12
CCOc1ccc(S(=O)(=O)NC(C)(C)C)cc1-c1nc2c(C(C)(C)C)nn(C)c2c(=O)[nH]1	TRPC4 potent 11
COc1ccc(-c2cc(=O)oc3c(C)c(OC(C)C(=O)NCc4ccccn4)ccc23)cc1 (centres undefined)	none
O=C(Nc1cnn(C23CC4CC(CC(C4)C2)C3)c1)c1cnn2cccnc12	TRPC4 potent 73
O=C(NCc1ccccc1Cl)c1ccc(CSc2nc3ccncc3[nH]2)cc1	none
Cc1ccccc1N(CC(=O)N/N=C/c1ccc(Cl)cc1)C(=O)c1ccccc1	none
COc1ccc(CCNC(=O)C2CCN(C(=O)c3ccc(C(C)(C)C)cc3)CC2)cc1	TRPC4 potent 17
Nc1ccc(N(CCO)CCO)cc1	none
CCCN1CCN(C(=S)NCc2ccc(Cl)cc2)CC1	TRPC4 potent 22
Cc1ccccc1N(CC(=O)N/N=C/c1ccc(F)cc1)C(=O)c1ccccc1	TRPC4 agonist 91
CCCOCC(O)CC(Cc1ccccc1)C(=O)NN (centres undefined)	none
CCCCCc1cc(=O)oc2c(C(CCN(CC)CC)c3ccc(N(C)C)cc3)c(OC)cc(OC)c12 (centres undefined)	TRPC4 potent 11
CCn1c(SCC(=O)Nc2ccccc2)nc2ccccc2c1=O	TRPC4 inh -5
CCCCN(C(=O)c1cccc2c(=O)c(C)c(-c3ccccc3)oc12)c1ccccc1	TRPC4 potent 32
NC1=NC[C@H](Cc2ccc(O)cc2)N1CC1CCCCC1	TRPC4 agonist 76
CCCc1cc(-c2n[nH]c(=S)n2CC(C)C)cs1	TRPC4 potent 13
O=C(C1CC1)N1CCc2cc(Br)cc(S(=O)(=O)NCCCN3CCCC3)c21	TRPC4 agonist 60
CCc1ccc(C(=O)c2cnc3ccc(OC)cc3c2N2CCN(CC)CC2)cc1	TRPC4 agonist 230
Cc1ccc(C(=O)OCN2C(=O)c3ccccc3C2=O)o1	none
Fc1ccccc1N1CCN(C(c2ccccn2)c2nnnn2C2CCCCC2)CC1 (centres undefined)	none
Cc1cc(OCCCCCn2ccnc2)cc(C)c1Cl	TRPC4 agonist 75
CCOC(=O)c1c(NC(=O)CSc2ncn[nH]2)sc(C(C)=O)c1C	none
COc1ccccc1C1=NOC(Cn2c(NCCCO)nc3c2c(=O)n(C)c(=O)n3C)C1 (centres undefined)	none
Cc1cc(SCC(=O)NCC2CCCO2)nc2ccccc12 (centres undefined)	none
Cc1ccc(S(=O)(=O)CCC(=O)OCC(=O)NCCc2ccccc2)cc1	none
CCOc1cccc(OCCCCn2ccnc2)c1	TRPC4 agonist 43
CCCCCCn1c(-c2cccs2)n[nH]c1=S	none (no result: TRPC4 inh)
CCCn1c(=O)c2sccc2n2c(CCCC(=O)NC3CCN(Cc4ccccc4)CC3)nnc12	TRPC4 potent 16
COc1ccccc1Nc1cc(C(=O)NCCCN2CCOCC2)c2ccccc2n1	none
CSc1c(C#N)sc(=S)n1-c1ccc(C)cc1	TRPC4 inh -7
N#C/C(C(=O)Nc1ccc(Cl)cc1)=C(/S)Nc1ccccc1	none
CCCCOC(=O)c1ccc(NC(=S)NC(=O)c2ccco2)cc1	none
CCCS(=O)(=O)c1c(S(=O)(=O)CCC)c2ccc(C(N)=O)cn2c1C(=O)OC	none
Cc1cc(-c2cc(C(=O)NCc3ccccc3)on2)nc(NCC2CC2)n1	none
CCCCc1nc(N2CCOCC2)c(C#N)c2c1CCCC2	TRPC4 inh -6
O=C(COc1ccccc1F)N1CCN(S(=O)(=O)/C=C/c2ccccc2)CC1	none
O=C(CSc1ccc(-c2ccco2)nn1)Nc1ccccc1F	none
CCC(C(=O)NC1CCCC1)N(C(=O)c1snc(C(N)=O)c1N)c1ccc(C)cc1C (centres undefined)	none
CC(C)(C)OC(=O)N1CCC(c2c(C(=O)N3CCN(C(=O)c4ccco4)CC3)cnn2-c2ccc(F)cc2)CC1	none
COc1ccc(C(CNC(=O)c2cccc3cccnc23)N(C)C)cc1 (centres undefined)	TRPC4 inh -7, TRPC4 agonist 108
CN(CC(=O)Nc1ccc(Cl)c(Cl)c1)Cc1nnc(-c2ccc(F)cc2)o1	none
CC1CCN(C(C)C(=O)Nc2ccccc2-c2ccccc2)CC1 (centres undefined)	TRPC4 inh -7
CCCCc1ccc(N/C(N)=N/c2nc(C)cc(C)n2)cc1	TRPC4 agonist 77
COc1ccc(-n2nc(C(=O)NCC(=O)NCCCN3CCOCC3)c3ccccc3c2=O)cc1OC	none
CN1CCN(c2ccc(NC(=O)c3sc4ccccc4c3Cl)cc2)CC1	none
Cc1ccc2c(c1)oc(=O)n2CC(=O)c1ccccc1	none
CC1OC(OC2C(OC3C(O[C@H]4CC[C@]5(C)C6C=C[C@]78OC[C@@]9(CC[C@@H](C)[C@H](C)C97)[C@H](O)C[C@@]8(C)[C@]6(C)CC[C@H]5C4(C)C)OC(C)C(O)C3O)OC(CO)C(O)C2O)C(O)C(O)C1O (some centres undefined)	TRPC6 inh -5.07, TRPC4 agonist 376, TRPC4 potent 17
CCCOc1cccc(C(=O)N/N=C/c2ccoc2)c1	none
Cc1cc(C)nc(/N=C(\N)Nc2ccccc2-c2ccccc2)n1	TRPC4 inh -6
CCCCN(CC)CCNC(=O)Cn1cc2c(n1)-c1c(oc(C(=O)N3CCCC3)c1C)CC2	TRPC4 agonist 125
CC(C)CCN1CCN(Cc2ccsc2)CC1CCO (centres undefined)	TRPC4 inh -8
CSc1nsc(NC(=O)Cc2ccccc2)n1	TRPC4 inh -6
Cc1ccc(-c2noc(C3CCCN(C(=O)c4ccccc4Br)C3)n2)o1 (centres undefined)	none
COc1ccccc1N1CCN(C(c2ccccn2)c2nnnn2C2CCCCC2)CC1 (centres undefined)	TRPC4 agonist 74
Cc1cc(OCCNCCO)cc(C)c1Cl	TRPC4 agonist 94, TRPC4 potent 26
COC(=O)c1ccccc1N=Nc1c(N)[nH][nH]c1=O	TRPC4 agonist 47, TRPC4 potent 82
CCn1c(SCC(=O)Nc2cccc(C)c2)nc2ccccc2c1=O	none
